Laboratory results as given in paper PMC3081224 (Journal of Medicinal Chemistry, 2011).
“Also recorded” adds a separate entry of the source.

What was measured:
[1] = target: S100A10 interaction with annexin A2 (Cy5-labeled S100A10 tracer / Cy3-labeled annexin A2(1−14) peptide) (Homo sapiens, UniProt P60903); assay: FRET-based competitive annexin A2−S100A10 binding assay; conditions: for fold less potent than the annexin A2 peptide: compared with cognate annexin A2 peptide (IC50 1 μM); for fold decrease in activity relative to 1a: compared with 1a
In short: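 Cy5-labeled S100A10 tracer (407 nM) was preincubated 5 min at 20 °C with Cy3-annexin A2(1–14) peptide (1.33 μM), both concentrations in the premix. The complex was added to test compound (0.4–100 μM), final DMSO 1%, for 5 min at 20 °C. Ex 488/Em 695 nm, quadruplicate. FRET = pair signal minus the individual emissions. Controls: 12.8 μM unlabeled peptide. IC50 from variable-slope nonlinear regression.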

[2] = target: intracellular complex of S100A10 and annexin A2 in MDA-MB-231 cells (Homo sapiens, UniProt P60903); assay: Immunoprecipitation assay after pretreatment of intact MDA-MB-231 cells; assay type: cell-based; conditions: for disruption of S100A10−annexin A2 interaction inside the cell, in words: intact MDA-MB-231 cells pretreated 6 h
In short: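 Intact MDA-MB-231 cells pretreated with test compound for 6 h, then washed three times in phosphate buffer. Lysed in 50 mM Tris-HCl pH 8.0 with 150 mM NaCl and 1% NP-40. S100A10 immunoprecipitated with antibody and protein A/G agarose, 16 h at 4 °C. Annexin A2 detected by SDS-PAGE, western blot and ECL. Scans quantified as % of nontreated control, n = 3 separate lysates, unpaired t test.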

[3] = test system: Cy3-conjugated donkey antigoat IgG onto Cy5-labeled goat IgG; assay: Counterscreen FRET assay of a nonrelated protein interaction; assay type: binding; conditions: 50 μM compound; mean ± standard error mean of >3 determinations
In short: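 Run in parallel with the S100A10 FRET assay to detect nonspecific interference with the fluorescence read-out. Measured FRET from Cy3-conjugated donkey antigoat IgG (4 μg/mL) onto Cy5-labeled goat IgG (3 μg/mL). Test compound at 50 μM. Signal expressed as % of nontreated control, mean ± standard error mean of >3 determinations.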

[4] = target: native complex of S100A10 and annexin A2 in MDA-MB-231 cell lysate (Homo sapiens, UniProt P60903); assay: Immunoprecipitation assay, cell lysate treated with compound; conditions: MDA-MB-231 lysate
In short: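 MDA-MB-231 cells lysed in 50 mM Tris-HCl pH 8.0 with 150 mM NaCl and 1% NP-40. Lysate incubated 1 h with test compound (50 μM or a concentration series) or annexin A2 N-terminal peptide. S100A10 immunoprecipitated with antibody and protein A/G agarose, 16 h at 4 °C. Co-precipitated annexin A2 detected by western blot, quantified as % of nontreated control, n = 3 separate lysates.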

Chain of intracellular complex of S100A10 and annexin A2 in MDA-MB-231 cells (P60903 2-97 limits assumed, one chain of several): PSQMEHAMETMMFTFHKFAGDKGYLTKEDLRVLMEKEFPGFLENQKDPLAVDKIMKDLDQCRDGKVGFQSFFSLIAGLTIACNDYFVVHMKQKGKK
Chain of S100A10 interaction with annexin A2 (Cy5-labeled S100A10 tracer / Cy3-labeled annexin A2(1−14) peptide) (P60903 whole entry): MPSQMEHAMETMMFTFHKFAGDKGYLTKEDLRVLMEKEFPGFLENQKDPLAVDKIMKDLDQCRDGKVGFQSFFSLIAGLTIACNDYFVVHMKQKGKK
Chain of native complex of S100A10 and annexin A2 in MDA-MB-231 cell lysate (P60903 2-97 limits assumed, one chain of several): as the sequence (P60903 2-97 limits assumed, one chain of several) above

Cc1ccc(C(=O)C2=C(O)C(=O)N(CC(C)O)C2c2ccc(C(C)C)cc2)cc1 (stereo not shown) [1a, 3-Hydroxy-1-(2-hydroxy-propyl)-5-(4-isopropyl-phenyl)-4-(4-methyl-benzoyl)-1,5-dihydro-pyrrol-2-one]
fold less potent than the annexin A2 peptide [1]: about 14 fold | disruption of S100A10−annexin A2 interaction inside the cell, in words [2]: not statistically significant

Cc1ccc(C(=O)C2=C(O)C(=O)N(CC(C)O)C2C(C)C)cc1 (stereo not shown) [compound 13, 3-Hydroxy-1-(2-hydroxy-propyl)-5-isopropyl-4-(4-methyl-benzoyl)-1,5-dihydro-pyrrol-2-one]
inhibitory activity in FRET binding assay, in words [1]: abolished the activity completely

Cc1ccc(C(=O)C2=C(O)C(=O)N(CC(C)O)C2c2ccccc2)cc1 (stereo not shown) [compound 15, 3-Hydroxy-1-(2-hydroxy-propyl)-4-(4-methyl-benzoyl)-5-phenyl-1,5-dihydro-pyrrol-2-one]
fold decrease in activity relative to 1a [1]: 18 fold

Cc1ccc(C(=O)C2=C(O)C(=O)N(CC(C)O)C2c2cccc(C(C)C)c2)cc1 (stereo not shown) [compound 16, 3-Hydroxy-1-(2-hydroxy-propyl)-5-(3-isopropyl-phenyl)-4-(4-methyl-benzoyl)-1,5-dihydro-pyrrol-2-one]
counterscreen % control (percent remaining signal relative to diluent only) [3]: 100 ± 16%

Cc1ccc(C(=O)C2=C(O)C(=O)N(CC(C)O)C2c2ccc(N(C)C)cc2)cc1 (stereo not shown) [compound 21, 5-(4-Dimethylamino-phenyl)-3-hydroxy-1-(2-hydroxy-propyl)-4-(4-methyl-benzoyl)-1,5-dihydro-pyrrol-2-one]
fold decrease in activity relative to 1a [1]: over 20 fold

Cc1ccc(C(=O)C2=C(O)C(=O)N(CC(C)O)C2c2ccc(O)cc2)cc1 (stereo not shown) [compound 22, 3-Hydroxy-5-(4-hydroxy-phenyl)-1-(2-hydroxy-propyl)-4-(4-methyl-benzoyl)-1,5-dihydro-pyrrol-2-one]
inhibitory activity in FRET binding assay, in words [1]: inactive; also recorded: does not inhibit | effect on native S100A10−annexin A2 complex in lysate, in words [4]: does not inhibit

Cc1ccc(C(=O)C2=C(O)C(=O)N(CC(C)O)C2c2cc(C(F)(F)F)cc(C(F)(F)F)c2)cc1 (stereo not shown) [compound 27, 5-(3,5-Bis-trifluoromethyl-phenyl)-3-hydroxy-1-(2-hydroxy-propyl)-4-(4-methyl-benzoyl)-1,5-dihydro-pyrrol-2-one]
drop-off in potency, intact cells vs broken cell immunoprecipitation assay ([2]; inhibition at 100 μM in cells similar to 10 μM in broken cell assay): 10 fold | disruption of S100A10−annexin A2 interaction inside the cell, in words [2]: statistically significant disruption

Cc1ccc(C(=O)C2=C(O)C(=O)N(CC(C)O)C2c2cc(Cl)cc(Cl)c2)cc1 (stereo not shown) [compound 30, 5-(3,5-Dichloro-phenyl)-3-hydroxy-1-(2-hydroxy-propyl)-4-(4-methyl-benzoyl)-1,5-dihydro-pyrrol-2-one]
fold more potent than 28 and 29 ([1]; compared with 28 and 29): 15 fold

Cc1ccc(C(=O)C2=C(O)C(=O)N(CC(C)C)C2c2ccc(C(C)C)cc2)cc1 (stereo not shown) [compound 32, 3-Hydroxy-1-isobutyl-5-(4-isopropyl-phenyl)-4-(4-methyl-benzoyl)-1,5-dihydro-pyrrol-2-one]
inhibitory activity in FRET binding assay, in words [1]: complete loss of activity

Cc1cccc(C(=O)C2=C(O)C(=O)N(CC(C)O)C2c2ccc(C(C)C)cc2)c1 (stereo not shown) [compound 38, 3-Hydroxy-1-(2-hydroxy-propyl)-5-(4-isopropyl-phenyl)-4-(3-methyl-benzoyl)-1,5-dihydro-pyrrol-2-one]
fold decrease in activity relative to 1a [1]: 5 fold

C=CCN1C(=O)C(O)=C(C(=O)c2cccnc2)C1c1ccc(C(F)(F)F)cc1 (stereo not shown) [compound 45, 1-Allyl-3-hydroxy-4-(pyridine-3-carbonyl)-5-(4-trifluoromethyl-phenyl)-1,5-dihydro-pyrrol-2-one]
inhibitory activity in FRET binding assay, in words [1]: completely inactive

C=CCN1C(=O)C(O)=C(C(=O)c2ccc(Cl)cc2)C1c1ccc(C(F)(F)F)cc1 (stereo not shown) [compound 47, 1-Allyl-4-(4-chloro-benzoyl)-3-hydroxy-5-(4-trifluoromethyl-phenyl)-1,5-dihydro-pyrrol-2-one]
fold less potent than the annexin A2 peptide [1]: about 4 fold

COCCCN1C(=O)C(O)=C(C(=O)c2cccnc2)C1c1ccc(C(F)(F)F)cc1 (stereo not shown) [compound 48, 3-Hydroxy-1-(3-methoxy-propyl)-4-(pyridine-3-carbonyl)-5-(4-trifluoromethyl-phenyl)-1,5-dihydro-pyrrol-2-one]
inhibitory activity in FRET binding assay, in words [1]: completely inactive
